From ChEMBL document CHEMBL2406932, “Heteroaromatic and aniline derivatives of piperidines as potent ligands for vesicular acetylcholine transporter” (J Med Chem, 2013)

How the values were obtained:
PC-12 [1] = assay: Selectivity ratio, ratio of Ki for sigma 1 receptor in guinea pig brain homogenates to Ki for human VAChT expressed in rat PC12 cells; assay type: cell-based
PC-12 [2] = assay: Selectivity ratio, ratio of Ki for sigma 2 receptor in rat liver homogenates to Ki for human VAChT expressed in rat PC12 cells; assay type: cell-based
[3] = biological target: Sigma non-opioid intracellular receptor 1 (Cavia porcellus, UniProt Q60492); assay: Displacement of (+)- [3H]pentazocine from sigma 1 receptor expressed in guinea pig brain membrane homogenates by scintillation counting analysis; assay type: cell membranes
[4] = biological target: T1, Vesicular acetylcholine transporter (Homo sapiens, UniProt Q16572); assay: Displacement of (-)-[3H]vesamicol from human VAChT expressed in rat PC12 cell membrane after 20 hrs; assay type: cell membranes, PC-12
T1 sequence (Q16572 whole entry): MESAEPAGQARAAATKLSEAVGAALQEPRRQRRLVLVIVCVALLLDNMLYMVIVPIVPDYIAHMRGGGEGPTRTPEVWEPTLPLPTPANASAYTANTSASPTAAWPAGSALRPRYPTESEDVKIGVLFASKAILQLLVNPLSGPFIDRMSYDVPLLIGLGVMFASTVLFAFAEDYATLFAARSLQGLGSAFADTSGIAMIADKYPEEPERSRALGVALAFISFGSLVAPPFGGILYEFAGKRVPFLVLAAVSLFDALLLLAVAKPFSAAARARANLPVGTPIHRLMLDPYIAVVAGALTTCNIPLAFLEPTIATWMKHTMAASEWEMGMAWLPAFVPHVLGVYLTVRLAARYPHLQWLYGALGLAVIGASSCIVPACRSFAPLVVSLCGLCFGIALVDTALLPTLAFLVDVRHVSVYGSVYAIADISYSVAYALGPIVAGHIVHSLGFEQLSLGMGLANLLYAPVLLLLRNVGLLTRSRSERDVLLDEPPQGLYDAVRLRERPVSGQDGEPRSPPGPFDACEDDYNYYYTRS

[5] = Displacement of [3H]DTG from sigma 2 receptor in rat liver membrane homogenates after 120 mins by scintillation counting analysis; assay type: cell membranes
Summary of the method: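 Rat liver membrane homogenate (~300 µg protein) with ~5 nM [3H]DTG plus 1 µM (+)-pentazocine to block sigma-1 sites, 120 min at room temperature, pH 7.4 Tris buffer. Nonspecific binding taken with 10 µM haloperidol. Filtration and scintillation counting.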

Chain of Sigma non-opioid intracellular receptor 1 (Q60492 whole entry): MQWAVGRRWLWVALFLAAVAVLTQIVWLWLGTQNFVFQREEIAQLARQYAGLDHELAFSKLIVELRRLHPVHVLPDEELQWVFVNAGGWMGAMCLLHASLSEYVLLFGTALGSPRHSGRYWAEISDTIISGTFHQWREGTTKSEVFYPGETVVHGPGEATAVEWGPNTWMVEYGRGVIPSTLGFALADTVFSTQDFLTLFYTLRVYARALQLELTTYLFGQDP

What does the source list for `COc1ccc(C(=O)C2CCN([C@@H]3Cc4c(N)cccc4C[C@H]3O)CC2)cn1` (racemic)?
Ratio Ki (PC-12 [1]): 120; Ratio Ki (PC-12 [2]): 220; Ki [3]: 5680 nM; Ki [4]: 23.3 nM; Ki [5]: 10.8 µM

What does the source list for `COc1ccc(C(=O)C2CCN([C@@H]3Cc4ccccc4C[C@H]3O)CC2)cn1` (racemic)?
Ki [3]: 986 nM; Ki [4]: 8.36 nM; Ki [5]: 2.57 µM

For `Nc1ccc(C(=O)C2CCN([C@@H]3Cc4ccccc4C[C@H]3O)CC2)cc1` (racemic), which Ki ([4]; pc-12) is on record?
The Ki was 1.68 nM.

For `CNc1ccc(C(=O)C2CCN(C3Cc4ccccc4CC3O)CC2)cc1` (single isomer, unassigned; (+)), which Ratio Ki (PC-12 [1]) is on record?
The Ratio Ki was 61.5.

And the Ratio Ki (PC-12 [2])?
The Ratio Ki was 408.

What about the Ki [3] of the same molecule?
The Ki was 1170 nM.

What about the Ki [4] of the same molecule?
The Ki was 19 nM.

What about the Ki [5] of the same molecule?
Its Ki is 7.77 µM.
